Drawing on ChEMBL document CHEMBL4229351, “Design, synthesis and anticancer evaluation of novel spirobenzo[h]chromene and spirochromane derivatives with dual EGFR and B-RAF inhibitory activities” (Eur J Med Chem, 2018), this text covers IC50 and Activity for 17 compounds.

For one assay, the system named is MCF7. Description: Anticancer activity against human MCF7 cells assessed as reduction in cell viability after 96 hrs by MTT assay. It counts as functional, cell-based. Conditions: MCF7, 96 h. In a few lines:
(§1)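 Cancer lines grown in RPMI with 10% FBS and 1% penicillin/streptomycin, 37 C, humidified 5% CO2. Cells exposed to test agents or vehicle in RPMI/10% FBS for 96 h; viability read by MTT; IC50 as mean ± S.D., n = 6.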
(In general: Formazan colour is commonly taken as a measure of viable cells.)

The subject of a further assay is HT-29. The experiment in a line: Anticancer activity against human HT-29 cells assessed as reduction in cell viability after 96 hrs by MTT assay. It counts as functional, cell-based. Conditions: HT-29, 96 h. An outline of the steps:
as §1

The next assay concerns A549. Description: Anticancer activity against human A549 cells assessed as reduction in cell viability after 96 hrs by MTT assay. It counts as functional, cell-based. Conditions: A549, 96 h. An outline of the steps: as §1
Assay [1] can be described thus: Cytotoxicity against human F180 cells assessed as reduction in cell viability after 96 hrs by MTT assay. The class given is cell-based. Conditions: F180, 96 h. An outline of the steps:
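F180 normal fibroblasts kept in MEM with 10% FBS and 1% penicillin/streptomycin at 37 C, humidified 5% CO2. Treated with test agents or vehicle in MEM/10% FBS for 96 h; viability by MTT; IC50 reported as mean ± S.D. (n = 6).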

For another assay, the species on record is Sus scrofa. Description: Inhibition of porcine brain tubulin polymerization assessed as tubulin polymerization level by measuring arbitary units at 3 uM by fluorescence analysis.

As a reminder, the IC50 is the midpoint of a concentration-inhibition curve. Regarding `O=C1c2ccccc2C(=O)N1/N=C1\CC2(CCCCC2)Oc2c1ccc1ccccc21`, the IC50 in the assay with MCF7 came to 12.1 µM; in the assay with HT-29 it was 8.34 µM; in the assay on A549, 12.4 µM.
For `CSC(=S)N/N=C1\CC2(CCCCC2)Oc2c1ccc1ccccc21`, the IC50 is 5.1 µM in the assay on MCF7, 4.13 µM with HT-29, above 40 µM in assay [1] and 3.99 µM in the assay on A549.
With `CC[C@]1(O)C[C@H]2CN(CCc3c([nH]c4ccccc34)[C@@](C(=O)OC)(c3cc4c(cc3OC)N(C=O)[C@H]3[C@@](O)(C(=O)OC)[C@H](OC(C)=O)[C@]5(CC)C=CCN6CC[C@]43[C@@H]65)C2)C1`, the Activity in the assay listed under Sus scrofa worked out at 747 a.u.
Take `O=C(N/N=C1\CC2(CCCCC2)Oc2c1ccc1ccccc21)Nc1ccccc1`: the IC50 in the assay on MCF7 was found to be 12 µM; in the assay on HT-29 it was 4.74 µM; in the assay on A549 it was 8.15 µM.
The matching figures for `S=C(N/N=C1\CC2(CCCCC2)Oc2c1ccc1ccccc21)N1CCCCC1`: 13.3 µM, 6.77 µM and 11.4 µM.
For `S=C(N/N=C1\CC2(CCCCC2)Oc2c1ccc1ccccc21)N1CCOCC1` the same measures were 11.9 µM, 9.31 µM and 10.1 µM.
The matching figures for `N/N=C1\CC2(CCCCC2)Oc2c1ccc1ccccc21`: 9.74 µM, 9.97 µM and 12.9 µM.
Turning to `O=C1CC2(CCCCC2)Oc2c1ccc1ccccc21`, the IC50 with MCF7 came to 10.7 µM; with HT-29, 6.15 µM; in the assay on A549 it was 10.6 µM.
Take `S=C(N/N=C1\CC2(CCCCC2)Oc2c1ccc1ccccc21)NC1CCCCC1`: the IC50 in the assay with MCF7 stood at 15.1 µM; in the assay with HT-29, 7.44 µM; in the assay on A549 it was 9.14 µM.
The matching figures for `Cc1ccc(NC(=O)N/N=C2\CC3(CCCCC3)Oc3c2ccc2ccccc32)cc1`: 9.07 µM, 7.09 µM and 8.35 µM.
For `C#Cc1cccc(Nc2ncnc3cc(OCCOC)c(OCCOC)cc23)c1` [ERLOTINIB] the same measures were above 20 µM, above 20 µM and 17.3 µM.
Turning to `CNC(=O)c1cc(Oc2ccc(NC(=O)Nc3ccc(Cl)c(C(F)(F)F)c3)cc2)ccn1` [SORAFENIB], the IC50 is 3.64 µM with MCF7, 3.97 µM in the assay with HT-29, above 40 µM in assay [1] and 6.21 µM in the assay on A549.
As to `O=C1Nc2ccccc2/C1=N/N=C1\CC2(CCCCC2)Oc2c1ccc1ccccc21`, the IC50 in the assay with MCF7 was 5.11 µM; in the assay on HT-29, 7.67 µM; in assay [1] it was above 40 µM; in the assay on A549, 11.1 µM.
With `CN1CCN(C(=S)N/N=C2\CC3(CCCCC3)Oc3c2ccc2ccccc32)CC1`, the IC50 with MCF7 came out at 11.7 µM; with HT-29, 8.17 µM; in the assay with A549 it was 10.6 µM.
The matching figures for `O=C(N/N=C1\CC2(CCCCC2)Oc2c1ccc1ccccc21)Nc1ccc(Cl)cc1`: 15 µM, 7.37 µM and 9.54 µM.
The matching figures for `S=C(N/N=C1\CC2(CCCCC2)Oc2c1ccc1ccccc21)N1CCNCC1`: 14.2 µM, 8.34 µM and 12 µM.
`CC(=O)O[C@@]12CO[C@@H]1C[C@H](O)[C@@]1(C)C(=O)[C@H](O)C3=C(C)[C@@H](OC(=O)[C@H](O)[C@@H](NC(=O)OC(C)(C)C)c4ccccc4)C[C@@](O)([C@@H](OC(=O)c4ccccc4)[C@H]21)C3(C)C`: the Activity in the assay listed under Sus scrofa worked out at 4820 a.u.
